Hits are enriched below; roughly 4.7% of the tested compounds scored in any of these assays.
AHR act: activates the human aryl hydrocarbon receptor; P35869; AHR-responsive luciferase reporter cells, luminescence; activation, % at 5 µM; 320,000 compounds, 2.5% hits; in the data active = activation above about 47%;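 also: 0% = vehicle wells and 100% = reference agonist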
MC4R ag barr: agonists of human melanocortin 4 receptor (MC4R) beta-arrestin; P32245; U2OS MC4R beta-arrestin complementation, luminescence; percent of melanotan II response, DMSO zero; activation, % at 8.9 µM; 360,000 compounds, 0.98% hits;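 active = activation above a per-plate cutoff, the mean activation of sample wells on that plate plus 3 SD, cut at about 8% in these data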
MC4R antag cAMP: antagonists of human melanocortin 4 receptor (MC4R). AID 540295. P32245. inhibition, % at 6.5 µM. 360,000 compounds, 0.48% hits. MC4R-expressing cells, MTII-stimulated cAMP, LANCE TR-FRET;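 active = inhibition above its plate's cutoff, the mean of tested wells on that plate plus 3 SD, cut at about 29% in these data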;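 also: 0% = Melanotan II alone and 100% = Melanotan II plus saturating MCL0020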
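Assay system: human MC4R-expressing U2OS cells; reagent: Melanotan II stimulation of cells; dosing: 6.5 µM single dose; timing: compound 30 min, challenge 1 h, detection 1 h; signal: TR-FRET cAMP assay; replicates: one well per compound, no replicates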
m5-HT2A agonist: agonists of mouse serotonin 5-HT2A receptor (HTR2A) | P35363 | AID 624169 | 360,000 compounds, 0.66% hits | CHO-K1 mHTR2A beta-arrestin complementation, luminescence; percent of 30 µM serotonin response | activation, % at 7.6 µM;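 active = activation above a run cutoff, the mean activation of all tested compounds plus 3 SD, cut at about 14% in these data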;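 also: 0% = plate median of compound wells and 100% = 30 µM serotonin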
GAA850 FXN act: frataxin GAA850 promoter activation; AID 540364; activation, % at 6 µM; HEK293 lucGAA850 FXN promoter luciferase reporter, 24 h; percent of 10 µM SAHA response; 360,000 compounds, 0.56% hits;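 active = activation above the average of all compounds screened plus 3 SD, cutoff fixed separately per campaign, cut at about 7.5% in these data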;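 also: 0% = DMSO wells and 100% = 10 µM SAHA wells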
MC4R barr ag: human MC4R beta-arrestin agonism confirmation | shares compounds with MC4R ag barr | U2OS MC4R beta-arrestin recruitment, luminescence; scaled DMSO 0%, Melanotan II 100% | activation, % at 8.9 µM | 2,400 compounds, 31% hits;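 active = mean activation across replicates above the hit cutoff set in the earlier primary screen, cut at about 8% in these data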
MOR DOR agonist: activates mu-delta opioid heterodimer, MC4R agonist counter-screen | shares compounds with MC4R ag barr | U2OS PathHunter beta-arrestin, beta-gal luminescence; percent of deltorphin B response, DMSO zero | activation, % at 9.2 µM | 2,400 compounds, 5.8% hits | AID 602194;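 active = mean activation across replicates exceeds the hit threshold derived in the earlier primary screen, cut at about 18% in these data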;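 also: 100% = deltorphin B at 0.9 µM final and 0% = DMSO alone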
Target sequence (P35372 whole entry, looked up): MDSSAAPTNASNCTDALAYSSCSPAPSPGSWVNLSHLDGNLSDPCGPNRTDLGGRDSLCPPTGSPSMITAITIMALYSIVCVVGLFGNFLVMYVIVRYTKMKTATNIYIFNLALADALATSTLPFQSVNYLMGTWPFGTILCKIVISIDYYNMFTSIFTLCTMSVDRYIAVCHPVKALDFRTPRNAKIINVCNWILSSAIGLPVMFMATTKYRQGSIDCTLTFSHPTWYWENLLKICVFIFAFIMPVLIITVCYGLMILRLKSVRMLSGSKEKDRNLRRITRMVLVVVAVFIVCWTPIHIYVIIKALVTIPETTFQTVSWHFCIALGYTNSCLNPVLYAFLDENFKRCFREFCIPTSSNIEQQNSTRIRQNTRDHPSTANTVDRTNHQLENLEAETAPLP
Target sequence (P41143 whole entry, looked up): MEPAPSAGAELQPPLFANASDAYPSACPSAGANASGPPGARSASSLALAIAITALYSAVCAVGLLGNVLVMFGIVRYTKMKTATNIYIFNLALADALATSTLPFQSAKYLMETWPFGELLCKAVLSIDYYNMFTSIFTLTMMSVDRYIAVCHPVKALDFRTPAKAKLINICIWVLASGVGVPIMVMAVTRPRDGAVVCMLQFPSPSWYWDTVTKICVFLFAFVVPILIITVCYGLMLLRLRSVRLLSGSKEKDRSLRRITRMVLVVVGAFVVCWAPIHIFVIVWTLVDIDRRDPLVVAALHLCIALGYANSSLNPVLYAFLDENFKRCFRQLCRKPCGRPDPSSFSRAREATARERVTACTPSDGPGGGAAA
Active calls of the source: *; / = no result given.

SMILES	AHR act	MC4R ag barr	MC4R antag cAMP	m5-HT2A agonist	GAA850 FXN act	MC4R barr ag	MOR DOR agonist
CCOc1ccc(S(=O)(=O)NCC(=O)OCc2nnc(-c3ccccc3)o2)cc1	-2	-3	22	0	2	/	/
CC(C)OC(=O)c1ccc(NC(=O)c2ccccc2)cc1	0	0	-15	-2	6	/	/
Cc1cc(NC(=O)CSc2nc3c(c(=O)n(C)c(=O)n3C)n2C(C)C)no1	2	16*	-26	-4	3	0	2
Nc1c(-c2cccs2)cnn1-c1nc(-c2ccc(Cl)cc2Cl)cs1	42	19*	-1	2	1	21*	3
CCc1ccc(NC(=O)c2ccc3c(c2)C(=O)N(Cc2ccco2)C3=O)cc1	15	11*	-10	-1	1	6	3
c1csc(-c2csc(-c3cccs3)n2)c1	25	1	2	1	6	/	/
O=C(CCN1CCCCC1)c1cccc(Cl)c1	/	-2	10	-1	-2	/	/
COc1ccc(C(C)=O)c(OCC(=O)NCCC2=CCCCC2)c1	/	3	0	-5	1	/	/
Cn1ncc(Cl)c1C(=O)Nc1nnc(C2CC2)s1	12	-4	4	-1	2	/	/
CC(=O)c1ccc(-c2cnc3c(NC=O)cc(-c4ccc(N5CCN(C)CC5)cc4)cn23)cc1	/	-2	-5	-3	6	/	/
O=C(Nc1c(-c2ccc3c(c2)OCO3)[nH][nH]c1=O)c1cccc(C(F)(F)F)c1	/	/	/	1	/	/	/
Cc1nc2c(ccc3nc(NC(=O)c4ccc5c(c4)OCCO5)sc32)s1	-1	11*	6	1	2	-3	5
O=S(=O)(Nc1cccc(Cl)c1)c1ccc(-n2cccn2)cc1	1	3	-1	-5	1	/	/
Cn1c(NC(=O)c2cc(-c3ccc4c(c3)OCO4)nc3ccccc23)cc(=O)n(C)c1=O	16	0	16	3	3	/	/
CCOC(=O)C1=C(COC(=O)c2ccc(Br)c(S(=O)(=O)N3CCOCC3)c2)NC(=O)NC1C (stereo not given)	/	0	6	6	1	/	/
COc1ccc(NC(=O)COC(=O)C2CCN(S(=O)(=O)c3cccs3)CC2)cc1	0	0	6	2	-1	/	/
NC(Cc1ccc(C(F)(F)F)cc1)c1csc(NC(=O)Nc2ccccc2Cl)n1 (stereo not given)	/	15*	8	14	0	19*	9
CCOC(=O)c1c(N)sc(C(O)(C(F)(F)F)C(F)(F)F)c1-c1ccc(F)cc1	7	11*	2	1	1	5	8
COc1ccc2ccccc2c1CN1CCN(C(=O)c2ccccc2)CC1	3	1	2	-3	1	/	/
CCN(CC)CC(=O)Nc1cccc2c1C(=O)c1ccccc1C2=O	5	11*	24	0	2	2	6
CC(C)C(=O)NCCc1nc(-c2ccc(Cl)cc2)no1	1	-2	1	0	3	/	/
CCCCn1c(N)c(N(CC(C)C)C(=O)c2cccs2)c(=O)[nH]c1=O	-1	-3	11	9	2	/	/
CCOC(=O)N1CCN(C(=O)COC(=O)c2cc(C)ccc2C)CC1	2	1	-3	2	-1	/	/
CC(=O)Oc1ccc(-c2csc(Nc3cccc(C)n3)n2)cc1	14	4	-4	1	3	/	/
O=C(COc1ccccc1Br)NCc1ccco1	-2	0	6	-9	2	/	/
SMILES	AHR act	MC4R ag barr	MC4R antag cAMP	m5-HT2A agonist	GAA850 FXN act	MC4R barr ag	MOR DOR agonist
O=C(c1ccco1)N1CCN(C(=O)c2ccco2)CC1	/	/	/	11	/	/	/
O=C1Nc2ccccc2C(=O)N(Cc2ccccc2)C1C(=O)NC1CC1 (stereo not given)	/	/	/	5	/	/	/
COc1ccc(-c2nc(=S)c3ccc4ccccc4c3[nH]2)cc1	/	12*	-2	3	0	-1	1
O=C(CSc1nccc(-c2ccc(Br)cc2)n1)NCCc1ccccc1	1	12*	6	-5	1	1	4
Cc1cccc(Cn2cc3c(=O)n(Cc4cccc(F)c4)nc-3c3ccccc32)c1	0	17*	24	5	0	-2	10
O=C(Nc1cccc(Cl)c1)N1CCN(C/C=C/c2ccccc2)CC1	2	9.6*	5	-7	-1	6	7
Cc1ccccc1-c1nc(-c2ccc(NC(=O)c3ccc4c(c3)OCO4)cc2)no1	2	23*	15	0	-1	17*	4
Cc1nc(SC(C(=O)c2ccccc2)c2ccccc2)nc2ccccc12 (stereo not given)	-1	-2	0	3	4	/	/
C=CCNC(=S)NNc1nc2c(c(=O)[nH]1)C1(CCCCC1)Cc1ccccc1-2	27	15*	6	8	2	-3	6
O=C(Nc1ccccn1)C(=O)Nc1ccccn1	4	0	-4	2	6	/	/
Cc1ccc(NC(=O)CC2Nc3ccccc3NC2=O)cc1Cl (stereo not given)	/	-1	1	-6	0	/	/
Cc1ccc(NC(=O)CN2C(=O)S/C(=C\c3cccn3C)C2=O)cc1	1	15*	8	-6	-4	-1	5
O=C(Nc1cccc(C(F)(F)F)c1)c1ccc2sc([C@H]3C[C@H](O)[C@@H](CO)O3)nc2c1	/	0	5	7	-1	/	/
NC(Cc1ccc(Cl)cc1)c1csc(Nc2ccc(C(F)(F)F)cn2)n1 (stereo not given)	/	2	6	-4	0	/	/
COc1ccc(-c2cc(NC=O)c3ncc(-c4cnn(C)c4)n3c2)cc1	/	14*	-2	-3	1	9.6*	1
Clc1ccc(-c2csc(N/N=C\c3cccnc3)n2)cc1	-2	11*	17	-3	2	0	5
O=C(N/C=N/OCc1ccc(Cl)cc1Cl)NOCc1c(Cl)cccc1Cl	-2	12*	-11	-2	0	8	3
O=C(CC(=O)c1cc(Cl)ccc1O)c1ccccc1	43	2	-3	2	4	/	/
CCCc1cc(-c2[nH]ncc2-c2ccc(C(=O)OCC)o2)c(O)cc1O	4	23*	17	2	2	10*	7
CCOC(=O)c1cc(NC(=O)c2ccc(C)cc2)c(=O)oc1-c1ccccc1	-1	11*	14	3	2	1	2
